ChEMBL document CHEMBL4265871, “Novel alkylated azoles as potent antifungals” (Eur J Med Chem, 2017)
≈ marks a conversion by molar mass, not a printed value. Calls of active or inactive are those of the source. No cut-off for these calls is given here.

Assays:
Candida albicans [1] = assay: Antifungal carryover activity against Candida albicans ATCC 10231 assessed as 25% reduction in colony counts at 0.5 to 4 times MIC
[2] = Selectivity index, ratio of […] for toxicity in human A549 cells to MIC50 for antifungal activity against Aspergillus terreus ATCC MYA-3633; format: cell-based; conditions: read-out: Selectivity Index
Candida albicans [3] = assay: Effect on growth of Candida albicans ATCC 10231 assessed as increase in microbial growth at 0.5 times MIC incubated for 24 hrs by time kill assay; format: functional
Candida albicans [4] = assay: Fungistatic activity against Candida albicans ATCC 10231 assessed as reduction in microbial growth at 1 times MIC incubated for 24 hrs by time kill assay; format: functional
[5] = Selectivity index, ratio of EC50 for toxicity in human A549 cells to MIC50 for antifungal activity against Candida albicans ATCC 64124; format: cell-based; conditions: read-out: Selectivity Index
Summary of the method: (§1)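 Selectivity index is the EC50 against the mammalian line (A549 or BEAS-2B) divided by the MIC against the given fungal strain.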

[6] = Selectivity index, ratio of EC50 for toxicity in human BEAS2B cells to MIC50 for antifungal activity against ITC and FLC-susceptible Candida albicans ATCC MYA-2876; format: cell-based; conditions: BEAS-2B cells, read-out: Selectivity Index
Summary of the method: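 Ratio of the compound's EC50 against BEAS-2B cells to its MIC against the named C. albicans strain. […] For C. albicans strains other than ATCC 10231, trailing growth meant MIC-2 was taken, meaning 50% growth inhibition.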

Candida albicans [7] = assay: Fungicidal activity against Candida albicans ATCC 10231 assessed as reduction in microbial growth at 4 times MIC incubated for 9 hrs by time kill assay; format: functional
Aspergillus nidulans = assay: Antifungal activity against Aspergillus nidulans ATCC 38163 incubated for 48 hrs by CLSI M38-A2 protocol based method; format: functional; conditions: ATCC 38163, 48 h, read-out: MIC100
Candida albicans [8] = assay: Fungistatic activity against Candida albicans ATCC 10231 at 0.5 times MIC incubated for 3 to 12 hrs by time kill assay; format: functional, organism-based
Candida albicans [9] = assay: Induction of membrane permeabilization in Candida albicans ATCC 10231 at 1 to 4 times MIC incubated for 1 hr by propidium iodide staining based fluorescence microscopy; format: functional, organism-based
Summary of the method: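 C. albicans ATCC 10231 treated at 1× and 4× MIC and stained with propidium iodide, a membrane-impermeant dye, to detect membrane damage. Untreated cells, FLC (7.8 µg/mL) and KANB (C14) (7.8 µg/mL) serve as comparators.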

[10] = Toxicity in human BEAS2B cells assessed as reduction in cell viability incubated for 24 hrs by resazurin dye based assay; conditions: BEAS-2B cells
Summary of the method: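 Toxicity tested in the nucleated lines A549 and BEAS-2B to give EC50 values. Selectivity index is EC50 against the mammalian line divided by the MIC against a given fungal strain.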

[11] = Selectivity index, ratio of EC50 for toxicity in human A549 cells to MIC50 for antifungal activity against ITC and FLC-resistant Candida albicans ATCC MYA-1003; format: cell-based; conditions: read-out: Selectivity Index
Summary of the method: as §1

[12] = Selectivity index, ratio of EC50 for toxicity in human A549 cells to MIC50 for antifungal activity against ITC and FLC-resistant Candida albicans ATCC 1237; format: cell-based; conditions: read-out: Selectivity Index
Summary of the method: as §1

[13] = Selectivity index, ratio of […] for toxicity in human BEAS2B cells to MIC50 for antifungal activity against Aspergillus nidulans ATCC 38163; format: cell-based; conditions: BEAS-2B cells, read-out: Selectivity Index
[14] = Hemolytic activity in mouse erythrocytes assessed as hemolysis level at 3.9 ug/ml incubated for 1 hr at 37 degC; format: ADME, cell-based, Erythrocyte; conditions: read-out: Activity
Summary of the method: (§2)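 Mouse erythrocytes incubated 1 h at 37 °C with test agents over 1.95 to 125 µg/mL. Percent lysis is read for each concentration.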

Candida albicans [15] = assay: Fungistatic activity against Candida albicans ATCC 10231 at 1 times MIC incubated for 3 to 12 hrs by time kill assay; format: functional, organism-based
[16] = Hemolytic activity in mouse erythrocytes assessed as hemolysis level at 15.6 ug/ml incubated for 1 hr at 37 degC; format: ADME, cell-based, Erythrocyte; conditions: read-out: Activity
Summary of the method: as §2

[17] = Selectivity index, ratio of EC50 for toxicity in human A549 cells to MIC50 for antifungal activity against ITC and FLC-susceptible Candida albicans ATCC MYA-2876; format: cell-based; conditions: read-out: Selectivity Index
Summary of the method: as §1

Nakaseomyces glabratus = assay: Antifungal activity against Candida glabrata ATCC 2001 incubated for 48 hrs by modified CLSI M27-A3 protocol based method; format: functional; conditions: ATCC 2001, 48 h
Aspergillus terreus = assay: Antifungal activity against Aspergillus terreus ATCC MYA-3633 incubated for 48 hrs by CLSI M38-A2 protocol based method; format: functional; conditions: ATCC MYA-3633, 48 h, read-out: MIC100
Candida albicans [18] = assay: Antifungal activity against ITC and FLC-resistant Candida albicans ATCC MYA-90819 incubated for 48 hrs by modified CLSI M27-A3 protocol based method; format: functional; conditions: ATCC MYA-90819, 48 h
Candida albicans [19] = assay: Antifungal activity against Candida albicans ATCC 10231 at 0.5 to 4 times MIC incubated for 3 to 24 hrs by time kill assay
Candida albicans [20] = assay: Antifungal activity against ITC and FLC-susceptible Candida albicans ATCC MYA-2876 incubated for 48 hrs by modified CLSI M27-A3 protocol based method; format: functional; conditions: ATCC MYA-2876, 48 h
Summary of the method: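 Because these Candida strains show trailing growth, MIC-2 was read, meaning 50% growth inhibition. Caspofungin and voriconazole were tested here; other controls came from earlier work.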

Aspergillus flavus = assay: Antifungal activity against Aspergillus flavus ATCC MYA-3631 incubated for 48 hrs by CLSI M38-A2 protocol based method; format: functional; conditions: ATCC MYA-3631, 48 h, read-out: MIC100
Candida albicans [21] = assay: Effect on sterol composition in Candida albicans ATCC 10231 assessed as unknown sterol level at 0.125 ug/mL incubated for 10 mins by GC-MS analysis (reference value: 1.88 to 2.78%)
BEAS-2B = assay: Toxicity in human BEAS2B cells assessed as cell viability at 15.6 ug/ml incubated for 24 hrs by resazurin dye based assay
Candida albicans [22] = assay: Effect on sterol composition in Candida albicans ATCC 64124 assessed as ergosterol level at 1.95 ug/mL incubated for 10 mins by LC-MS analysis (reference value: 54.72%)
Candida albicans [23] = assay: Effect on sterol composition in Candida albicans ATCC 10231 assessed as lanosterol level at 0.125 ug/mL incubated for 10 mins by GC-MS analysis (reference value: 4.17%)
A549 = assay: Toxicity in human A549 cells assessed as cell viability at 15.6 ug/ml incubated for 24 hrs by resazurin dye based assay; conditions: a549, 24 h
Candida albicans [24] = assay: Effect on sterol composition in Candida albicans ATCC 64124 assessed as lanosterol level at 1.95 ug/mL incubated for 10 mins by LC-MS analysis (reference value: 29.38%)

Structure (SMILES)	Activity (Candida albicans [1])	selectivity ratio [2]	Activity (Candida albicans [3])	Activity (Candida albicans [4])	selectivity ratio [5]	selectivity ratio [6]	MIC (Aspergillus nidulans)	Activity (Candida albicans [8])	Activity (Candida albicans [9])	EC50 at 24 h [10]	selectivity ratio [11]	selectivity ratio [12]	selectivity ratio [13]	hemolysis at 1 h, 3.9 ug/ml [14]	Activity (Candida albicans [15])	hemolysis at 1 h, 15.6 ug/ml [16]	selectivity ratio [17]	MIC50 (Nakaseomyces glabratus)	MIC (Aspergillus terreus)	MIC50 (Candida albicans [18])	also measured
CCCCCCC(O)(Cn1cncn1)c1ccc(F)cc1F (stereo not drawn)	inactive	4	1 log10CFU	1 log10CFU	4	16	1.6 µM (≈ 0.495 µg/mL)	Active	inactive	> 31.3 µg/mL	18	18	65	0%	Active	8.2%	18	12.6 µM (≈ 3.9 µg/mL)	25.2 µM (≈ 7.8 µg/mL)	6.3 µM (≈ 1.95 µg/mL)	Activity (Candida albicans [7]): >=2 log10CFU; Activity (Candida albicans [19]): Dose-dependent effect; MIC50 (Candida albicans [20]): 6.3 µM (≈ 1.95 µg/mL); MIC (Aspergillus flavus): 50.4 µM (≈ 15.6 µg/mL)
CCCCCCC(O)(Cn1cncn1)c1ccc(Cl)cc1Cl (stereo not drawn)	inactive	5	1 log10CFU	0.25 log10CFU	10	29	1.4 µM (≈ 0.479 µg/mL)	Active	inactive	28 µg/mL (≈ 81.8 µM)	21	10	58	0%	Active	105%	21	5.7 µM (≈ 1.95 µg/mL)	11.4 µM (≈ 3.9 µg/mL)	5.7 µM (≈ 1.95 µg/mL)	Activity (Candida albicans [21]): 4.36 - 5.57%; viability (BEAS-2B): > 85%; Activity (Candida albicans [22]): 5.73%; Activity (Candida albicans [23]): 19.3%; viability (A549): > 85%; Activity (Candida albicans [24]): 28.99%; Activity (Candida albicans [19]): Dose-dependent effect; MIC50 (Candida albicans [20]): 2.8 µM (≈ 0.958 µg/mL); MIC (Aspergillus flavus): 11.4 µM (≈ 3.9 µg/mL)
